Assay results reported in ChEMBL document CHEMBL1275447 (Antimicrob Agents Chemother, 2008).
Values after ≈ are worked out from the molar mass of the structure shown.

How the values were obtained:
[1] = Cmax in Pseudomonas aeruginosa ATCC 27853 infected neutropenic ICR mouse at 5.5, 2.25, 4.5, 4.5, 4.5, 4.5, 0.75, and 0.375 mg/kg given at 0, 0.5, 1.5, 2.5, 3.5, 4.5, 6, and 7.5 h over 24 h; assay type: ADME, organism-based; set-up: dose 0.375 mg/kg; details: in vivo
[2] = fT>MIC in human infected with Pseudomonas aeruginosa isolate 1058 at 500 mg administered as 1 hr infusion; assay type: functional
Pseudomonas aeruginosa [3] = experiment: Antibacterial activity against Pseudomonas aeruginosa isolate 1050 by microdilution method; assay type: functional
Method in brief: (§1)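 CLSI broth microdilution in cation-adjusted Mueller-Hinton broth (20–25 mg/liter Ca, 10–12.5 mg/liter Mg). Standard inoculum 10⁵ CFU/ml, incubated in ambient air. Clinical hospital isolates.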

[4] = Cmax in Pseudomonas aeruginosa ATCC 27853 infected neutropenic ICR mouse at 10 mg/kg, sc administered as single dose 2 hrs postinfection by HPLC; assay type: ADME, organism-based; set-up: dose 10 mg/kg, route subcutaneous; details: in vivo
Method in brief: (§2)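 Neutropenic mice (cyclophosphamide ip 150 and 100 mg/kg, 4 and 1 days before inoculation) with uranyl nitrate 5 mg/kg ip 3 days before, for renal impairment. Thigh infection with ATCC 27853 at 10⁶ CFU/ml, 0.1 ml per thigh. Single sc doses 2 h later. Intracardiac blood from 6–12 mice per time point, eight time points over 4 h. Serum assayed by HPLC (linear 0.5–40 μg/ml). One-compartment first-order fit.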

Pseudomonas aeruginosa [5] = experiment: Antibacterial activity against Pseudomonas aeruginosa isolate 968 by microdilution method; assay type: functional
[6] = fT>MIC in neutropenic mouse infected with Pseudomonas aeruginosa isolate 936 at 500 mg administered as 4 hr infusion; assay type: functional
Method in brief: (§3)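 Mouse fT>MIC was modelled with first-order one-compartment serum PK and 25.2% binding. Mice were neutropenic (cyclophosphamide) with uranyl nitrate renal impairment. Subcutaneous doses were 5.5, 2.25, 4.5, 4.5, 4.5, 4.5, 0.75, 0.375 mg/kg at 0, 0.5, 1.5, 2.5, 3.5, 4.5, 6, 7.5 h per 8-h interval over 24 h.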

[7] = fT>MIC in human infected with Pseudomonas aeruginosa isolate 988 at 500 mg administered as 4 hr infusion; assay type: functional
Pseudomonas aeruginosa [8] = experiment: Antibacterial activity against Pseudomonas aeruginosa isolate 1082 by microdilution method; assay type: functional; method in brief: as §1
[9] = fT>MIC in neutropenic mouse infected with Pseudomonas aeruginosa isolate 906 at 500 mg administered as 4 hr infusion; assay type: functional; method in brief: as §3
[10] = fT>MIC in neutropenic mouse infected with Pseudomonas aeruginosa isolate 1005 at 500 mg administered as 4 hr infusion; assay type: functional
[11] = Cmax in Pseudomonas aeruginosa ATCC 27853 infected neutropenic ICR mouse at 50 mg/kg, sc administered as single dose 2 hrs postinfection by HPLC; assay type: ADME, organism-based; set-up: dose 50 mg/kg, route subcutaneous; details: in vivo; method in brief: as §2
[12] = fT>MIC in neutropenic mouse infected with Pseudomonas aeruginosa isolate 1052 at 500 mg administered as 4 hr infusion; assay type: functional; method in brief: as §3
[13] = fT>MIC in neutropenic mouse infected with Pseudomonas aeruginosa isolate 1060 at 500 mg administered as 1 hr infusion; assay type: functional
Method in brief: (§4)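 Free-drug time above MIC simulated from one-compartment mouse serum PK (25.2% protein binding). The mice were cyclophosphamide-neutropenic and uranyl nitrate-renally impaired. Regimen was subcutaneous 10, 15, 2.5, 1.25, 0.5, 0.25 mg/kg at 0, 0.5, 2.5, 4, 5.5, 7 h, repeated every 8 h over 24 h.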

[14] = Tmax in Pseudomonas aeruginosa ATCC 27853 infected neutropenic ICR mouse at 150 mg/kg, sc administered as single dose 2 hrs postinfection by HPLC; assay type: ADME, organism-based; set-up: dose 150 mg/kg, route subcutaneous; details: in vivo; method in brief: as §2
[15] = fT>MIC in neutropenic mouse infected with Pseudomonas aeruginosa isolate 988 at 500 mg administered as 4 hr infusion; assay type: functional; method in brief: as §3
[16] = fT>MIC in human infected with Pseudomonas aeruginosa isolate 935 at 500 mg administered as 1 hr infusion; assay type: functional
Pseudomonas aeruginosa [17] = experiment: Antibacterial activity against Pseudomonas aeruginosa isolate 896 by microdilution method; assay type: functional
[18] = fT>MIC in human infected with Pseudomonas aeruginosa isolate 1060 at 500 mg administered as 4 hr infusion; assay type: functional
Pseudomonas aeruginosa [19] = experiment: Antibacterial activity against Pseudomonas aeruginosa isolate 931 by microdilution method; assay type: functional; method in brief: as §1
[20] = fT>MIC in neutropenic mouse infected with Pseudomonas aeruginosa isolate 886 at 500 mg administered as 4 hr infusion; assay type: functional; method in brief: as §3
[21] = fT>MIC in human infected with Pseudomonas aeruginosa isolate 869 at 500 mg administered as 1 hr infusion; assay type: functional
[22] = fT>MIC in human infected with Pseudomonas aeruginosa isolate 869 at 500 mg administered as 4 hr infusion; assay type: functional
[23] = fT>MIC in neutropenic mouse infected with Pseudomonas aeruginosa isolate 906 at 500 mg administered as 1 hr infusion; assay type: functional; method in brief: as §4
[24] = Tmax in Pseudomonas aeruginosa ATCC 27853 infected neutropenic ICR mouse at 50 mg/kg, sc administered as single dose 2 hrs postinfection by HPLC; assay type: ADME, organism-based; set-up: dose 50 mg/kg, route subcutaneous; details: in vivo; method in brief: as §2
Pseudomonas aeruginosa [25] = experiment: Antibacterial activity against Pseudomonas aeruginosa isolate 1052 by microdilution method; assay type: functional; method in brief: as §1
[26] = fT>MIC in neutropenic mouse infected with Pseudomonas aeruginosa isolate 1062 at 500 mg administered as 4 hr infusion; assay type: functional; method in brief: as §3
Pseudomonas aeruginosa [27] = experiment: Antibacterial activity against Pseudomonas aeruginosa isolate 936 by microdilution method; assay type: functional
[28] = AUC in Pseudomonas aeruginosa ATCC 27853 infected neutropenic ICR mouse at 500 mg administered as 4 hr infusion; assay type: ADME, organism-based; details: plasma, iv
[29] = Cmax in Pseudomonas aeruginosa ATCC 27853 infected neutropenic ICR mouse at 150 mg/kg, sc administered as single dose 2 hrs postinfection by HPLC; assay type: ADME, organism-based; set-up: dose 150 mg/kg, route subcutaneous; details: in vivo; method in brief: as §2
Pseudomonas aeruginosa [30] = experiment: Antibacterial activity against Pseudomonas aeruginosa isolate 1062 by microdilution method; assay type: functional
[31] = fT>MIC in neutropenic mouse infected with Pseudomonas aeruginosa isolate 1029 at 500 mg administered as 4 hr infusion; assay type: functional
[32] = fT>MIC in human infected with Pseudomonas aeruginosa isolate 944 at 500 mg administered as 4 hr infusion; assay type: functional
[33] = fT>MIC in neutropenic mouse infected with Pseudomonas aeruginosa isolate 1058 at 500 mg administered as 1 hr infusion; assay type: functional; method in brief: as §4
[34] = fT>MIC in neutropenic mouse infected with Pseudomonas aeruginosa isolate 944 at 500 mg administered as 1 hr infusion; assay type: functional; method in brief: as §4
Pseudomonas aeruginosa [35] = experiment: Antibacterial activity against Pseudomonas aeruginosa isolate 1029 by microdilution method; assay type: functional
[36] = fT>MIC in human infected with Pseudomonas aeruginosa isolate 1036 at 500 mg administered as 1 hr infusion; assay type: functional
[37] = fT>MIC in human infected with Pseudomonas aeruginosa isolate 1005 at 500 mg administered as 4 hr infusion; assay type: functional
[38] = fT>MIC in human infected with Pseudomonas aeruginosa isolate 927 at 500 mg administered as 4 hr infusion; assay type: functional
[39] = fT>MIC in neutropenic mouse infected with Pseudomonas aeruginosa isolate 931 at 500 mg administered as 1 hr infusion; assay type: functional; method in brief: as §4
Pseudomonas aeruginosa [40] = experiment: Antibacterial activity against Pseudomonas aeruginosa isolate 1050 by fractionation study; assay type: functional

**Q.** For `C[C@@H](O)[C@H]1C(=O)N2C(C(=O)O)=C(S[C@@H]3CN[C@H](CNS(N)(=O)=O)C3)[C@H](C)[C@H]12` [DORIPENEM], which Cmax [1] is on record?
**A.** Its Cmax is 7990 ng/mL.

**Q.** And the “fT>MIC” value [2]?
**A.** Its value is 40%.

**Q.** What about the MIC (Pseudomonas aeruginosa [3]) of the same compound?
**A.** Its MIC is 4 µg/mL (≈ 9.51 µM).

**Q.** And the Cmax [4]?
**A.** Its Cmax is 16300 ng/mL.

**Q.** And the MIC (Pseudomonas aeruginosa [5])?
**A.** Its MIC is 16 µg/mL (≈ 38 µM).

**Q.** What about the “fT>MIC” value [6] of the same compound?
**A.** Its value is 0%.

**Q.** And the fT>MIC [7]?
**A.** Its fT>MIC is 0%.

**Q.** What about the MIC (Pseudomonas aeruginosa [8]) of the same compound?
**A.** The MIC was 1 µg/mL (≈ 2.38 µM).

**Q.** What about the “fT>MIC” value [9] of the same compound?
**A.** The value was 70%.

**Q.** What about the “fT>MIC” value [10] of the same compound?
**A.** Its value is 82.5%.

**Q.** What about the Cmax [11] of the same compound?
**A.** Its Cmax is 59.7 µg/mL.

**Q.** What about the “fT>MIC” value [12] of the same compound?
**A.** Its value is 82.5%.

**Q.** And the fT>MIC [13]?
**A.** The fT>MIC was 30%.

**Q.** And the Tmax [14]?
**A.** The Tmax was 13.2 min.

**Q.** And the “fT>MIC” value [15]?
**A.** Its value is 0%.

**Q.** What about the “fT>MIC” value [16] of the same compound?
**A.** Its value is 55%.

**Q.** What about the MIC (Pseudomonas aeruginosa [17]) of the same compound?
**A.** The MIC was 8 µg/mL (≈ 19 µM).

**Q.** What about the fT>MIC [18] of the same compound?
**A.** Its fT>MIC is 55%.

**Q.** What about the MIC (Pseudomonas aeruginosa [19]) of the same compound?
**A.** The MIC was 4 µg/mL (≈ 9.51 µM).

**Q.** And the “fT>MIC” value [20]?
**A.** The value was 100%.

**Q.** What about the “fT>MIC” value [21] of the same compound?
**A.** Its value is 90%.

**Q.** And the fT>MIC [22]?
**A.** Its fT>MIC is 100%.

**Q.** And the fT>MIC [23]?
**A.** Its fT>MIC is 42.5%.

**Q.** And the Tmax [24]?
**A.** Its Tmax is 22.8 min.

**Q.** And the MIC (Pseudomonas aeruginosa [25])?
**A.** Its MIC is 1 µg/mL (≈ 2.38 µM).

**Q.** What about the “fT>MIC” value [26] of the same compound?
**A.** Its value is 95%.

**Q.** What about the MIC (Pseudomonas aeruginosa [27]) of the same compound?
**A.** The MIC was 8 µg/mL (≈ 19 µM).

**Q.** And the AUC at 4 h [28]?
**A.** Its AUC at 4 h is 34400 ng·h/mL.

**Q.** What about the Cmax [29] of the same compound?
**A.** Its Cmax is 194 µg/mL.

**Q.** And the MIC (Pseudomonas aeruginosa [30])?
**A.** Its MIC is 0.5 µg/mL (≈ 1.19 µM).

**Q.** What about the “fT>MIC” value [31] of the same compound?
**A.** Its value is 100%.

**Q.** What about the fT>MIC [32] of the same compound?
**A.** The fT>MIC was 55%.

**Q.** And the fT>MIC [33]?
**A.** Its fT>MIC is 42.5%.

**Q.** What about the fT>MIC [34] of the same compound?
**A.** The fT>MIC was 30%.

**Q.** And the MIC (Pseudomonas aeruginosa [35])?
**A.** Its MIC is 0.125 µg/mL (≈ 0.297 µM).

**Q.** And the “fT>MIC” value [36]?
**A.** Its value is 40%.

**Q.** And the fT>MIC [37]?
**A.** Its fT>MIC is 80%.

**Q.** What about the fT>MIC [38] of the same compound?
**A.** The fT>MIC was 0%.

**Q.** What about the fT>MIC [39] of the same compound?
**A.** Its fT>MIC is 30%.

**Q.** What about the MIC (Pseudomonas aeruginosa [40]) of the same compound?
**A.** The MIC was 4 µg/mL (≈ 9.51 µM).
